ChEMBL document CHEMBL1123985, “Oral absorption of cephalosporin antibiotics. 1. Synthesis, biological properties, and oral bioavailability of 7-(arylacetamido)-3-chloro cephalosporins in animals” (J Med Chem, 1988)
Converted amounts (≈) assume the structure as drawn.

Tests used:
[1] = Percent of urinary recovery in rats after, oral administration of single 20 mg/kg dose in solution (N,range); type: ADME, organism-based; parameters: dose 20 mg/kg, route oral; conditions: rat, urine, read-out: Recovery
How it was run: (§1)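 Male Wistar rats (200-300 g), jugular-cannulated, upper GI emptied by light cycle; 20 mg/kg in saline (6 mg/mL) sc or orally. Urine collected in wire-bottom cages, assayed by B. subtilis agar well method. Mean ± SD recovery with N and range; bioavailability = oral over mean sc recovery.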

Streptococcus pneumoniae [2] = assay: Minimum inhibitory concentration against park strain of Streptococcus pneumoniae
Staphylococcus aureus [3] = assay: Minimum inhibitory concentration against X1.1 strain of Staphylococcus aureus; type: functional
[4] = Mean plasma levels in rats at a time 5 min after iv administration of 100 mg/kg of probenecid 5 min prior to test compound; type: ADME, organism-based; parameters: dose 100 mg/kg, route intravenous; conditions: rat, read-out: Plasma levels
How it was run: (§2)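 Rats, jugular vein cannulated (two per group), test compound iv 20 mg/kg; probenecid 100 mg/kg iv 5 min before in treated groups. Heparinized plasma sampled at 5, 20, 40 min and 1, 2, 3 h, assayed microbiologically (B. subtilis agar well). AUC 0-3 h in μg min/mL; half-life in min.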

Klebsiella aerogenes = assay: Minimum inhibitory concentration against EB17 strain of Enterobacter aerogenes; type: functional
[5] = Oral bioavailability in Rhesus monkey; type: ADME, organism-based, Macaca mulatta; conditions: in vivo
How it was run: (§3)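 Rhesus monkeys, adult males, six animals per compound, each given drug orally and iv; fasted overnight. Single 30 mg/kg solution doses, by nasogastric tube (in water) or saphenous vein (in isotonic lactated Ringer). Plasma sampled at intervals, frozen at -70 °C, antibacterial activity by microbiological assay. AUC in μg min/mL; oral bioavailability from oral vs iv AUC.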

[6] = Mean plasma levels in rats 40 min after iv administration of 100 mg/kg of probenecid 5 min prior to test compound; type: ADME, organism-based; parameters: dose 100 mg/kg, route intravenous; conditions: rat, read-out: Plasma levels; how it was run: as §2
[7] = system: Staphylococcus epidermidis; assay: Minimum inhibitory concentration against Epil strain of Staphylococcus epidermidis; type: functional
[8] = Mean plasma levels in rats 3h after intravenous administration of 20 mg/kg of compound; type: ADME, organism-based; parameters: dose 20 mg/kg, route intravenous; conditions: rat, read-out: Plasma levels; how it was run: as §2
[9] = system: Staphylococcus epidermidis; assay: Minimum inhibitory concentration against 222 strain of Staphylococcus epidermidis; type: functional
Staphylococcus aureus [10] = assay: Minimum inhibitory concentration against 3055 strain of Staphylococcus aureus
[11] = Minimum inhibitory concentration against sens CL strain of Haemophilus influenzae; type: functional
[12] = Minimum inhibitory concentration against N9 strain of Shigella sonnei; type: functional
[13] = Area under plasma concentration vs time curve observed in Rhesus monkeys after, iv administration of single 30 mg/kg dose; type: ADME, organism-based, Macaca mulatta; parameters: dose 30 mg/kg, route intravenous; conditions: rhesus monkey; how it was run: as §3
[14] = Dose in urine (24-h urine excretion) in female mongrel dogs after oral administration of single 15 mg/kg dose; type: ADME, organism-based, Canis lupus familiaris; parameters: dose 15 mg/kg, route oral; conditions: dog
How it was run: (§4)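 Female mongrel dogs (n=6), bladder catheter; urine collected at intervals after single 15 mg/kg iv or oral solution dose, frozen; antibiotic activity by disk-plate agar diffusion against E. coli MB 3804 with standards in pH 6.0 buffer; percent of dose recovered in urine.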

Canis familiaris [15] = assay: Area under plasma concentration vs time curve observed in female mongrel dogs after, oral administration of single 15 mg/kg dose; type: ADME, organism-based, Canis lupus familiaris; parameters: dose 15 mg/kg, route oral; conditions: dog, in vivo
How it was run: (§5)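 Six female mongrel dogs (14-23 kg) fasted overnight, bladder catheterized; single 15 mg/kg solution doses by stomach tube (in water, total 500 mL) or cephalic vein (saline or pH 6.0 NaCl/phosphate/acetate buffer). Plasma sampled at intervals; activity by disk-plate agar diffusion against E. coli MB 3804, standards in dog serum or buffer. AUC μg min/mL, mean ± SEM; BA from iv vs po AUC and urinary recovery.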

[16] = Area under plasma concentration vs time curve observed in rats for 0-3 h; type: ADME; parameters: time < 3 hr; conditions: rat; how it was run: as §2
[17] = Oral bioavailability in mouse; type: ADME, organism-based; conditions: in vivo
How it was run: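 Male Cox mice given water and liquid diet overnight; 20 mg/kg in saline (2 mg/mL) sc or orally; urine from collection cages plus bladder contents over 2 h; activity by agar well assay with Bacillus subtilis ATCC 6633. Bioavailability from percent dose excreted in urine after oral vs parenteral dosing.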

[18] = Mean plasma levels in rats 20 min after iv administration of 100 mg/kg of probenecid 5 min prior to test compound; type: ADME, organism-based; parameters: dose 100 mg/kg, route intravenous; conditions: rat, read-out: Plasma levels; how it was run: as §2
[19] = Bioavailability in rat; type: ADME, organism-based; conditions: in vivo; how it was run: as §1
[20] = Percent of urinary recovery in rats after, sc administration of single 20 mg/kg dose in solution (N,range); type: ADME, organism-based; parameters: dose 20 mg/kg, route subcutaneous; conditions: rat, urine, read-out: Recovery; how it was run: as §1
Canis familiaris [21] = assay: Area under plasma concentration vs time curve observed in female mongrel dogs after, iv administration of single 15 mg/kg dose; type: ADME, organism-based, Canis lupus familiaris; parameters: dose 15 mg/kg, route intravenous; conditions: dog, in vivo; how it was run: as §5
[22] = Area under plasma concentration vs time curve observed in Rhesus monkeys after oral administration of single 30 mg/kg dose; type: ADME, organism-based, Macaca mulatta; parameters: dose 30 mg/kg, route oral; conditions: rhesus monkey; how it was run: as §3
[23] = Mean plasma levels in rats 2 hr after iv administration of 100 mg/kg of probenecid 5 min prior to test compound; type: ADME, organism-based; parameters: dose 100 mg/kg, route intravenous; conditions: rat, read-out: Plasma levels; how it was run: as §2
[24] = Half-life of the compound; type: ADME; how it was run: as §2
Streptococcus pyogenes [25] = assay: Minimum inhibitory concentration against C203 strain of Streptococcus pyogenes
Salmonella = assay: Minimum inhibitory concentration against X514 strain of Salmonella; type: functional
Streptococcus pyogenes [26] = assay: Minimum inhibitory concentration against Streptococcus pyogenes C203; type: functional
[27] = Mean plasma levels in rats 1 hr after iv administration of 100 mg/kg of probenecid 5 min prior to test compound; type: ADME, organism-based; parameters: dose 100 mg/kg, route intravenous; conditions: rat, read-out: Plasma levels; how it was run: as §2
[28] = Dose in urine (24-h urine excretion) in female mongrel dogs after iv administration of single 15 mg/kg dose; type: ADME, organism-based, Canis lupus familiaris; parameters: dose 15 mg/kg, route intravenous; conditions: dog; how it was run: as §4
[29] = Minimum inhibitory concentration against res 76 strain of Haemophilus influenzae; type: functional
Streptococcus pneumoniae [30] = assay: Minimum inhibitory concentration against Park strain of Streptococcus pneumoniae

dose excreted [1]: 16.2% | MIC (Streptococcus pneumoniae [2]): 0.5 µg/mL (≈ 1.33 µM) | MIC (Staphylococcus aureus [3]): 2 µg/mL (≈ 5.34 µM) | concentration at 5 min [4]: 57500 ng/mL | MIC (Klebsiella aerogenes): 8 µg/mL (≈ 21.3 µM) | bioavailability [5]: 4.2% | concentration at 40 min [6]: 15600 ng/mL | MIC [7]: 8 µg/mL (≈ 21.3 µM) | concentration at 3 h [8]: < 1300 ng/mL | MIC [9]: 2 µg/mL (≈ 5.34 µM) | MIC (Staphylococcus aureus [10]): 1 µg/mL (≈ 2.67 µM) | MIC [11]: 1 µg/mL (≈ 2.67 µM) | MIC [12]: 4 µg/mL (≈ 10.7 µM) | AUC [13]: 50300 ng·h/mL | dose excreted [14]: 10% | AUC (Canis familiaris [15]): 9330 ng·h/mL | AUC at 3 h [16]: 35400 ng·h/mL | bioavailability [17]: 64% | concentration at 20 min [18]: 32000 ng/mL | bioavailability [19]: 19.2% | dose excreted [20]: 84.3% | AUC (Canis familiaris [21]): 33200 ng·h/mL | AUC [22]: 2170 ng·h/mL | concentration at 2 h [23]: 1800 ng/mL | half-life [24]: 23.5 min | MIC (Streptococcus pyogenes [25]): 0.25 µg/mL (≈ 0.667 µM) | MIC (Salmonella): 0.25 µg/mL (≈ 0.667 µM) | MIC (Streptococcus pyogenes [26]): 0.125 µg/mL (≈ 0.333 µM) | concentration at 1 h [27]: 9800 ng/mL | dose excreted [28]: 36% | MIC [29]: 1 µg/mL (≈ 2.67 µM) | MIC (Streptococcus pneumoniae [30]): 0.25 µg/mL (≈ 0.667 µM)
SMILES: Nc1nc(CC(=O)N[C@@H]2C(=O)N3C(C(=O)O)=C(Cl)CS[C@H]23)cs1
